Data reported in ChEMBL document CHEMBL3227991, “5-Iminodaunorubicin. Reduced cardiotoxic properties in an antitumor anthracycline” (J Med Chem, 1979).

How the values were obtained:
B16 [1] = experiment: Antitumor activity against mouse B16 cells allografted in mouse assessed as increase in survival time at 6.25 mg/kg administered as qd for 1 to 9 days relative to control; assay type: functional
How it was run: (§1)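 Transplanted P388 leukemia or B16 melanoma in mice, dosed on a schedule of nine daily doses (qd 1-9). Efficacy was the increase in survival time of treated versus control animals (% T/C), from single tests.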

P388 [2] = experiment: Antitumor activity against mouse P388 cells allografted in mouse assessed as increase in survival time at 6.25 mg/kg administered as qd for 1 to 9 days relative to control; assay type: functional; how it was run: as §1
B16 [3] = experiment: Antitumor activity against mouse B16 cells allografted in mouse assessed as increase in survival time at 6.25 mg/kg, ip administered as single dose on day 1 relative to control; assay type: functional; settings: route intraperitoneal
How it was run: (§2)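 B16 melanoma in mice. Treatment was given as nine daily doses, as a single dose on day 1, or as a single dose delayed to day 5. Activity was taken as the increase in survival time of treated versus control animals (% T/C).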

P388 [4] = experiment: Antitumor activity against mouse P388 cells allografted in mouse assessed as increase in survival time at 1.5 mg/kg, ip administered as single dose on day 5, 9 and 13 relative to control; assay type: functional; settings: route intraperitoneal
How it was run: (§3)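 Mice received ip P388 leukemia cells on day 0. Disease was left to progress and ip dosing was delayed to days 5, 9 and 13. Survival time of treated relative to control mice was expressed as % T/C, with ≥125 defined as active. Values are means of repeated tests (27 for reference agents, duplicate for others).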

P388 [5] = experiment: Antitumor activity against mouse P388 cells allografted in mouse assessed as increase in survival time at 4 mg/kg, ip administered as qd for 1 to 9 days relative to control; assay type: functional; settings: route intraperitoneal
Calf thymus DNA = experiment: Binding affinity to calf thymus DNA assessed as change in melting temperature; assay type: nucleic-acid assay; settings: Bos taurus
How it was run: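 Thermal denaturation of isolated helical DNA in 0.010 M phosphate buffer, pH 7.0, with 10⁻⁵ M EDTA and 5% Me₂SO to solubilize compounds; read-out is the increase in melting temperature (ΔTm, °C).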

Rattus norvegicus = species: Rattus norvegicus; experiment: Cardiotoxicity in rat assessed as minimum cumulative drug dose causing electrocardiographic changes; assay type: toxicity, organism-based; settings: in vivo
How it was run: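 Zbinden cardiotoxicity test in rats; endpoint is the minimum cumulative dose producing significant electrocardiographic changes, expressed in mg/kg.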

P388 [6] = experiment: Antitumor activity against mouse P388 cells allografted in mouse assessed as increase in survival time at 24 mg/kg, ip administered as single dose on day 5, 9 and 13 relative to control; assay type: functional; settings: route intraperitoneal; how it was run: as §3
P388 [7] = experiment: Antitumor activity against mouse P388 cells allografted in mouse assessed as increase in survival time at 3 mg/kg, ip administered as single dose on day 5, 9 and 13 relative to control; assay type: functional; settings: route intraperitoneal; how it was run: as §3
L1210 [8] = experiment: Inhibition of RNA synthesis in mouse L1210 cells; assay type: functional; settings: read-out: ED50 (the source's name)
Salmonella typhimurium [9] = experiment: Genotoxicity in Salmonella typhimurium TA98 assessed as number of revertants by Ames test in presence of microsomal activation; assay type: toxicity, organism-based; settings: salmonella enterica subsp. enterica serovar typhimurium
How it was run: (§4)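 Ames reversion in S. typhimurium TA98, run with and without microsomal activation; doses up to a maximum of 32 μg/plate; four determinations; mutagenicity given as revertants/nmol.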

Salmonella typhimurium [10] = experiment: Genotoxicity in Salmonella typhimurium TA100 by Ames test; assay type: toxicity, organism-based; settings: salmonella enterica subsp. enterica serovar typhimurium
P388 [11] = experiment: Antitumor activity against mouse P388 cells allografted in mouse assessed as increase in survival time at 1 mg/kg, ip administered as qd for 1 to 9 days relative to control; assay type: functional; settings: route intraperitoneal
B16 [12] = experiment: Antitumor activity against mouse B16 cells allografted in mouse assessed as increase in survival time at 12.5 mg/kg, ip administered as single dose on day 5 relative to control; assay type: functional; settings: route intraperitoneal; how it was run: as §2
B16 [13] = experiment: Antitumor activity against mouse B16 cells allografted in mouse assessed as increase in survival time at 2 mg/kg, ip administered as qd for 1 to 9 days relative to control; assay type: functional; settings: route intraperitoneal; how it was run: as §2
P388 [14] = experiment: Antitumor activity against mouse P388 cells allografted in mouse assessed as increase in survival time at 2 mg/kg, ip administered as qd for 1 to 9 days relative to control; assay type: functional; settings: route intraperitoneal
P388 [15] = experiment: Antitumor activity against mouse P388 cells allografted in mouse assessed as increase in survival time at 0.5 mg/kg, ip administered as qd for 1 to 9 days relative to control; assay type: functional; settings: route intraperitoneal
Salmonella typhimurium [16] = experiment: Genotoxicity in Salmonella typhimurium TA98 assessed as number of revertants by Ames test in absence of microsomal activation; assay type: toxicity, organism-based; settings: salmonella enterica subsp. enterica serovar typhimurium; how it was run: as §4
Salmonella typhimurium [17] = experiment: Genotoxicity in Salmonella typhimurium TA98 assessed as number of revertants by Ames test; assay type: toxicity, organism-based; settings: salmonella enterica subsp. enterica serovar typhimurium; how it was run: as §4
L1210 [18] = experiment: Inhibition of DNA synthesis in mouse L1210 cells; assay type: functional; settings: read-out: ED50 (the source's name)
Salmonella typhimurium [19] = experiment: Genotoxicity in Salmonella typhimurium TA98 at 32 ug/plate by Ames test; assay type: toxicity, organism-based; settings: salmonella enterica subsp. enterica serovar typhimurium; how it was run: as §4
P388 [20] = experiment: Antitumor activity against mouse P388 cells allografted in mouse assessed as increase in survival time at 12 mg/kg, ip administered as single dose on day 5, 9 and 13 relative to control; assay type: functional; settings: route intraperitoneal; how it was run: as §3
P388 [21] = experiment: Antitumor activity against mouse P388 cells allografted in mouse assessed as increase in survival time at 6 mg/kg, ip administered as single dose on day 5, 9 and 13 relative to control; assay type: functional; settings: route intraperitoneal; how it was run: as §3
P388 [22] = experiment: Antitumor activity against mouse P388 cells allografted in mouse assessed as increase in survival time at 8 mg/kg, ip administered as single dose on day 5, 9 and 13 relative to control; assay type: functional; settings: route intraperitoneal; how it was run: as §3
P388 [23] = experiment: Antitumor activity against mouse P388 cells allografted in mouse assessed as increase in survival time at 2 mg/kg, ip administered as single dose on day 5, 9 and 13 relative to control; assay type: functional; settings: route intraperitoneal; how it was run: as §3
P388 [24] = experiment: Antitumor activity against mouse P388 cells allografted in mouse assessed as increase in survival time at 0.39 mg/kg, ip administered as qd for 1 to 9 days relative to control; assay type: functional; settings: route intraperitoneal
P388 [25] = experiment: Antitumor activity against mouse P388 cells allografted in mouse assessed as increase in survival time at 1.56 mg/kg, ip administered as qd for 1 to 9 days relative to control; assay type: functional; settings: route intraperitoneal
Salmonella typhimurium [26] = experiment: Genotoxicity in Salmonella typhimurium 8907 assessed as number of revertants by Ames test in presence of S9 fraction; assay type: toxicity, organism-based; settings: salmonella enterica subsp. enterica serovar typhimurium
P388 [27] = experiment: Antitumor activity against mouse P388 cells allografted in mouse assessed as increase in survival time at 16 mg/kg, ip administered as single dose on day 5, 9 and 13 relative to control; assay type: functional; settings: route intraperitoneal; how it was run: as §3
P388 [28] = experiment: Antitumor activity against mouse P388 cells allografted in mouse assessed as increase in survival time at 0.2 mg/kg, ip administered as qd for 1 to 9 days relative to control; assay type: functional; settings: route intraperitoneal
P388 [29] = experiment: Antitumor activity against mouse P388 cells allografted in mouse assessed as increase in survival time at 4 mg/kg, ip administered as single dose for every 4 days up to 13 days relative to control; assay type: functional; settings: route intraperitoneal; how it was run: as §3
P388 [30] = experiment: Antitumor activity against mouse P388 cells allografted in mouse assessed as increase in survival time at 0.78 mg/kg, ip administered as qd for 1 to 9 days relative to control; assay type: functional; settings: route intraperitoneal
Salmonella typhimurium [31] = experiment: Genotoxicity in Salmonella typhimurium TA100 assessed as number of revertants by Ames test; assay type: toxicity, organism-based; settings: salmonella enterica subsp. enterica serovar typhimurium
Salmonella typhimurium [32] = experiment: Genotoxicity in Salmonella typhimurium TA98 at >8 ug/plate by Ames test; assay type: toxicity, organism-based; settings: salmonella enterica subsp. enterica serovar typhimurium
Salmonella typhimurium [33] = experiment: Genotoxicity in Salmonella typhimurium 908 assessed as number of revertants by Ames test; assay type: toxicity, organism-based; settings: salmonella enterica subsp. enterica serovar typhimurium

SMILES	ΔTm (Calf thymus DNA)	MTC (Rattus norvegicus)	EC50 (L1210 [8])	Activity (Salmonella typhimurium [17])	EC50 (L1210 [18])	T/C (P388 [22])	T/C (P388 [23])	T/C (P388 [24])	T/C (P388 [25])	T/C (P388 [27])	T/C (P388 [28])	T/C (P388 [29])	T/C (P388 [30])	further results
COc1cccc2c1C(=O)c1c(O)c3c(c(O)c1C2=O)C[C@@](O)(C(N)=O)C[C@@H]3O[C@H]1C[C@H](N)[C@H](O)[C@H](C)O1.Cl	–	–	–	–	–	–	–	–	–	–	–	–	–	T/C (B16 [1]): 161%; T/C (P388 [2]): 151%
COc1cccc2c1C(=N)c1c(O)c3c(c(O)c1C2=O)C[C@@](O)(C(C)=O)C[C@@H]3O[C@H]1C[C@H](N)[C@H](O)[C@H](C)O1.Cl	6.25 °C	64 mg/kg	1300 nM	1 revertants/nmol	1600 nM	–	–	–	–	–	–	–	–	T/C (B16 [3]): 173%; T/C (P388 [4]): 126%; T/C (P388 [5]): 153%; T/C (P388 [6]): 126%; T/C (P388 [7]): 130%; Activity (Salmonella typhimurium [9]): 0 nmol; Activity (Salmonella typhimurium [10]): Non-toxic; T/C (P388 [11]): 164%; T/C (B16 [12]): 122%; T/C (B16 [13]): 222%; T/C (P388 [14]): 170%; T/C (P388 [15]): 145%; Activity (Salmonella typhimurium [16]): 0 nmol; Activity (Salmonella typhimurium [19]): Non-toxic; T/C (P388 [20]): 116%; T/C (P388 [21]): 124%
COc1cccc2c1C(=O)c1c(O)c3c(c(O)c1C2=O)C[C@@](O)(C(=O)CO)C[C@@H]3O[C@H]1C[C@H](N)[C@H](O)[C@H](C)O1 [DOXORUBICIN]	13.4 °C	11 mg/kg	700 nM	–	1500 nM	159%	130%	174%	176%	120%	160%	146%	197%	Activity (Salmonella typhimurium [26]): 108 revertants/nmol
COc1cccc2c1C(=O)c1c(O)c3c(c(O)c1C2=O)C[C@@](O)(C(C)=O)C[C@@H]3O[C@H]1C[C@H](N)[C@H](O)[C@H](C)O1.Cl [DAUNORUBICIN HYDROCHLORIDE]	–	14 mg/kg	300 nM	100 revertants/nmol	1000 nM	132%	126%	153%	148%	126%	144%	128%	160%	Activity (Salmonella typhimurium [31]): 0.5 revertants/nmol; Activity (Salmonella typhimurium [32]): Toxic; Activity (Salmonella typhimurium [33]): 356 revertants/nmol
